{"data": "Measurements collected from several papers", "FGFR3": "Fibroblast growth factor receptor 3 (FGFR3, Homo sapiens, UniProt P22607)", "FGFR3 G697C": "Fibroblast growth factor receptor 3 (FGFR3, Homo sapiens, UniProt P22607, G697C)"}
{"Structure (SMILES)": "Cc1c(NC(=O)c2cc(C(N)=O)nc3cc(F)ccc23)c(C(F)(F)F)nn1Cc1ccc(C(C)(C)C)cc1", "target": "FGFR3", "test": "cell-free assay, competition with immobilised ligand", "conditions": "1 µM", "endpoint": "remaining binding", "result": "92%"}
{"Structure (SMILES)": "CN(CCCC(F)(F)F)c1nccc(-c2cnn3ncccc23)n1", "target": "FGFR3 G697C", "test": "binding", "conditions": "1 µM", "endpoint": "remaining binding", "result": "86%"}
{"Structure (SMILES)": "CNc1cccc2cc(C(=O)Nc3ccc(C(=O)O)cc3)c(=O)[nH]c12", "target": "FGFR3", "test": "enzyme activity, inhibitor", "conditions": "10 µM", "endpoint": "inhibition", "result": "-1.1%"}
{"Structure (SMILES)": "CN(C)c1ncnc(-c2ccc3nc(Nc4cc(CN5CCN(C(=O)CC(F)(F)F)CC5)ccn4)[nH]c3c2)c1Cl", "target": "FGFR3", "test": "cell-free assay, competition with immobilised ligand", "conditions": "1 µM", "endpoint": "remaining binding", "result": "100%"}
{"Structure (SMILES)": "COc1cc2nccc(Oc3ccc(NC(=O)c4c5n(n(-c6ccc(F)cc6)c4=O)CCCC5)cc3)c2cc1OC", "target": "FGFR3", "test": "enzyme activity, inhibitor", "conditions": "0.1 µM", "endpoint": "inhibition", "result": "-4%"}
{"Structure (SMILES)": "COc1cc2ncnc(Nc3ccc(Oc4ccccc4)cc3C)c2cc1OC", "target": "FGFR3", "test": "enzyme activity, inhibitor", "conditions": "1 µM", "endpoint": "inhibition", "result": "5%"}
{"Structure (SMILES)": "CNCc1ccc(-c2cc(-c3nc(-c4ccc(S(=O)(=O)C(C)C)cc4)cnc3N)on2)cc1", "target": "FGFR3", "test": "enzyme activity, inhibitor", "conditions": "2 µM", "endpoint": "inhibition", "result": "10%"}
{"Structure (SMILES)": "COc1ccnn2ncc(-c3ccnc(N(C)C)n3)c12", "target": "FGFR3 G697C", "test": "binding", "conditions": "1 µM", "endpoint": "remaining binding", "result": "100%"}
{"Structure (SMILES)": "COc1cc2ncnc(Nc3ccc(Oc4ccccc4)c(C)c3C)c2cc1OC", "target": "FGFR3", "test": "enzyme activity, inhibitor", "conditions": "1 µM", "endpoint": "inhibition", "result": "-2%"}
{"Structure (SMILES)": "N#CCCc1ccc2c(c1)-c1[nH]c3ccc([N+](=O)[O-])cc3c1CC(=O)N2", "target": "FGFR3", "test": "cell-free assay", "conditions": "0.5 µM", "endpoint": "remaining signal", "result": "90.3%"}
{"Structure (SMILES)": "Cc1ccc(Nc2nccc(N(C)c3ccc4c(C)n(C)nc4c3)n2)cc1S(N)(=O)=O", "target": "FGFR3", "test": "enzyme activity, inhibitor", "conditions": "0.3 µM", "endpoint": "inhibition", "result": "66%"}
{"Structure (SMILES)": "O=C(O)[C@@H]1[C@@H](Cn2nnc3ccccc3c2=O)CC[C@H]1C(=O)c1ccc(OCCC2CCOCC2)cc1", "target": "FGFR3 G697C", "test": "cell-free assay, competition with immobilised ligand", "conditions": "1 µM", "endpoint": "remaining binding", "result": "92%"}
{"Structure (SMILES)": "Cc1sc(C(=O)NC2COC2)cc1-n1cc(NC(=O)Nc2c(F)cccc2Cl)cn1", "target": "FGFR3", "test": "enzyme activity, inhibitor", "conditions": "10 µM", "endpoint": "remaining activity", "result": "137%"}
{"Structure (SMILES)": "CN(C)c1nccc(-c2cnc3ncccn23)n1", "target": "FGFR3", "test": "binding", "conditions": "1 µM", "endpoint": "remaining binding", "result": "100%"}
{"Structure (SMILES)": "CCOCCn1cc(C(=O)Nc2ccc(-n3nc(-c4cccnc4)cc3C(F)(F)F)cn2)ccc1=O", "target": "FGFR3", "test": "cell-free assay, competition with immobilised ligand", "conditions": "1 µM", "endpoint": "remaining binding", "result": "84%"}
{"Structure (SMILES)": "O=C1NC(=O)c2cc(Nc3ccc(F)cc3)c(Nc3ccc(F)cc3)cc21", "target": "FGFR3", "test": "cell-free assay", "conditions": "0.5 µM", "endpoint": "remaining signal", "result": "99.7%"}
{"Structure (SMILES)": "C[C@@H]1CN(c2cc(-c3n[nH]c4ccc(OC5(C)CC5)cc34)ncn2)C[C@H](C)O1", "target": "FGFR3 G697C", "test": "cell-free assay, competition with immobilised ligand", "conditions": "0.1 µM", "endpoint": "remaining binding", "result": "86%"}
{"Structure (SMILES)": "Cc1ccc(NC(=O)c2ccc(C)c(C(F)(F)F)c2)cc1C#Cc1nn(C2CCC(O)CC2)c2ncnc(N)c12 (stereo not shown)", "target": "FGFR3", "test": "cell-free assay", "conditions": "10 µM", "endpoint": "remaining signal", "result": "3%"}
{"Structure (SMILES)": "CCCS(=O)(=O)Nc1ccc(F)c(C(=O)c2c[nH]c3ncc(-c4ccc(Cl)cc4)cc23)c1F", "target": "FGFR3", "test": "enzyme activity, inhibitor", "conditions": "1 µM", "endpoint": "inhibition", "result": "< 10%"}
{"Structure (SMILES)": "CC/C(=N\\NC(=O)NCc1cccc(O)c1)c1ccc(O)c(C)c1O", "target": "Fibroblast growth factor receptor 3 (FGFR3, Homo sapiens, UniProt P22607, K650M)", "test": "enzyme activity, inhibitor", "conditions": "0.1 µM", "endpoint": "inhibition", "result": "4.2%"}
{"Structure (SMILES)": "Nc1ncnc2occ(-c3ccc(NC(=O)Nc4cc(C(F)(F)F)ccc4F)cc3)c12", "target": "FGFR3", "test": "cell-free assay", "conditions": "20 µM", "endpoint": "remaining signal", "result": "0.75%"}
{"Structure (SMILES)": "O=C(CSc1nc2nccnc2c(=O)n1CCc1ccccc1)Nc1nccs1", "target": "FGFR3", "test": "enzyme activity, inhibitor", "conditions": "10 µM", "endpoint": "inhibition", "result": "8%"}
{"Structure (SMILES)": "CCN(CC)CCNC(=O)c1c(C)[nH]c(/C=C2\\C(=O)Nc3ccc(F)cc32)c1C", "target": "FGFR3", "test": "enzyme activity, inhibitor", "conditions": "0.3 µM", "endpoint": "inhibition", "result": "61%"}
{"Structure (SMILES)": "N[C@H]1CCN(c2nccc(-c3cnn4ncccc34)n2)C1", "target": "FGFR3", "test": "binding", "conditions": "1 µM", "endpoint": "remaining binding", "result": "84%"}
{"Structure (SMILES)": "CCc1ccccc1C(=O)Nc1n[nH]c2c(C)c(F)c(C3C(C#N)=C(C)N(C)C(C)=C3C#N)cc12", "target": "FGFR3", "test": "cell-free assay, competition with immobilised ligand", "conditions": "1 µM", "endpoint": "remaining binding", "result": "93%"}
{"Structure (SMILES)": "CC(C)(C)c1nc(-c2cccc(NS(=O)(=O)c3c(F)cccc3F)c2F)c(-c2ccnc(N)n2)s1", "target": "FGFR3", "test": "enzyme activity, inhibitor, radiometric", "conditions": "1 µM", "endpoint": "remaining activity", "result": "118%"}
{"Structure (SMILES)": "CC(C)(O)[C@H]1CC[C@H](Nc2ccc3ncc(-c4cccc(C(F)(F)F)c4)n3n2)CC1", "target": "FGFR3", "test": "enzyme activity, inhibitor", "conditions": "1 µM", "endpoint": "remaining activity", "result": "102%"}
{"Structure (SMILES)": "O=C1Nc2ccc(Cl)cc2C1=Cc1cc(Cl)c(O)c(Cl)c1", "target": "FGFR3", "test": "cell-free assay", "conditions": "0.5 µM", "endpoint": "remaining signal", "result": "94%"}
{"Structure (SMILES)": "CCCCN(CCCC)C(=O)CN1C[C@H](c2cc(OC)c3c(c2)OCO3)[C@@H](C(=O)O)[C@@H]1CC(C)(C)CCC", "target": "FGFR3", "test": "cell-free assay, competition with immobilised ligand", "conditions": "1 µM", "endpoint": "remaining binding", "result": "100%"}
{"Structure (SMILES)": "C[C@H]1CCN(c2nccc(-c3cnn4ncccc34)n2)C1", "target": "FGFR3 G697C", "test": "binding", "conditions": "1 µM", "endpoint": "remaining binding", "result": "83%"}
{"Structure (SMILES)": "Cc1ccc(C(=O)Nc2ccc(CN3CCN(C)CC3)c(C(F)(F)F)c2)cc1C#Cc1cnc2cccnn12", "target": "FGFR3", "test": "cell-free assay", "conditions": "23.5 nM", "endpoint": "remaining signal", "result": "62%"}
{"Structure (SMILES)": "CN(c1nccc(-c2cnn3ncccc23)n1)C1CC1", "target": "FGFR3 G697C", "test": "binding", "conditions": "1 µM", "endpoint": "remaining binding", "result": "100%"}
{"Structure (SMILES)": "CC(C)CC(=O)N1CCc2nc(-c3ccc(Br)cc3)nc(N(C)Cc3ccccc3)c2C1", "target": "FGFR3", "test": "cell-free assay, competition with immobilised ligand", "conditions": "0.1 µM", "endpoint": "remaining binding", "result": "100%"}
{"Structure (SMILES)": "COc1cc(Cl)c(C(=O)N[C@@H](CN[C@H]2CC[C@@H](N)CC2)Cc2ccc(C#N)cc2)cc1-c1ccc(CN[C@H](C)c2ccc(C)cc2)o1", "target": "FGFR3", "test": "enzyme activity, inhibitor", "conditions": "1 µM", "endpoint": "remaining activity", "result": "85%"}
